Assay results reported in PubChem BioAssay AID624121 (Johns Hopkins Ion Channel Center, 2012).

Molecular target: Potassium channel subfamily K member 9 (Homo sapiens) (UniProt Q9NPC2)
Test: KCNK9 current inhibition, whole-cell recording, SAR follow-up, manual electrophysiology (AID 624121)
Details: HEK293 KCNK9 stable, whole-cell patch clamp current; at 1 µM; stronger effect = higher value
Method in brief: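 test system = inducible KCNK9-expressing HEK293 cell line | timing = induction 16–24 h pre-recording, 30 s ramp interval | evaluation = percent current inhibition at -20 mV versus current in 5 mM K+ bath | signal = whole-cell patch clamp current at -20 mV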

Sequence of Potassium channel subfamily K member 9 (Homo sapiens) (Q9NPC2 whole entry, looked up): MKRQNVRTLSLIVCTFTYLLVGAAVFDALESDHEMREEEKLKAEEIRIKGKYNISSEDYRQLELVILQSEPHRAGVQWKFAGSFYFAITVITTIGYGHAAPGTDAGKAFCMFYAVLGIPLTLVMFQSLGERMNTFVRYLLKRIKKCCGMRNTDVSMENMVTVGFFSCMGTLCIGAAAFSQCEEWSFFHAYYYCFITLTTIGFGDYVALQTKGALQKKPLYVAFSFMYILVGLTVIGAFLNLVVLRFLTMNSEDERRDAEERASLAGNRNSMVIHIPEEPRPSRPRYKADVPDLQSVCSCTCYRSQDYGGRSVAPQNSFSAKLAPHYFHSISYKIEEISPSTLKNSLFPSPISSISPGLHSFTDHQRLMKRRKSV

C[C@@H]([C@@H]1CC2CC[C@H]1C2)n1c(-c2ccco2)n[nH]c1=S
inhibition: 55.2%
